# Experimental data collected from several papers.
# Protocols differ between the studies behind these lines.
# Target: Cytochrome P450 2C8 (CYP2C8, Homo sapiens, UniProt P10632)
# Read-out: enzyme activity
# Mode: inhibitor
SMILES,method,species,sample,time,pH,endpoint,result
Cc1cc2c(F)c(Oc3ncnn4cc(OC[C@@H](C)O)c(C)c34)ccc2[nH]1,fluorescence,,,15 min,,IC50,3.08 µM
C=CC(=O)Nc1cc(Nc2nccc(Nc3cc(Cl)c(F)cc3C(C)(C)O)n2)c(OC)cc1N1CC[C@@H](N(C)C)C1,,human,liver microsomes,,,IC50,> 30 µM
Cc1ccc2nc(-c3ccccc3)c(CNc3ccc(F)cc3)n2c1,,,,,,IC50,1 µM
N#C[C@H](C[C@@H]1CCCNC1=O)NC(=O)[C@H](CC1CC1)NC(=O)c1cc2cccc(Cl)c2[nH]1,,human,liver microsomes,,,IC50,3.9 µM
COc1ccn2c(Nc3ccccc3F)c(-c3ccncn3)nc2c1,,,,,,IC50,1 µM
CCc1cc(/C(C)=N/OCc2ccc(C3CCCCC3)c(C(F)(F)F)c2)ccc1CN1CC(C(=O)O)C1,,human,liver microsomes,20 min,,IC50,> 1.1 µM
C[C@@H](c1ccc2nccn2c1)n1nnc2ncc(-c3cnn(C)c3)nc21,,human,liver microsomes,,pH 7.4,IC50,16 µM
Ic1ccc(CSCn2ccnc2)cc1,,,,30 min,pH 7.4,IC50,0.566 µM
Cc1cc(C)c2c(c1)[C@@H](N(Cc1cc(C(F)(F)F)cc(C(F)(F)F)c1)c1nnn(C)n1)CCCN2C[C@H]1CC[C@H](C(=O)O)CC1,,human,liver microsomes,,pH 7.4,Ki,1.3 µM
NS(=O)(=O)NCCNc1nonc1C(=NO)Nc1ccc(F)c(Br)c1,,,,,,IC50,> 10 µM
